{"source": "ChEMBL document CHEMBL4513216", "about": "“Probing the Open Global Health Chemical Diversity Library for Multistage-Active Starting Points for Next-Generation Antimalarials” (ACS Infect Dis, 2020)", "test": "Toxicity liver stage against HepG2, at 10uM", "format": "cell-based", "set-up": "test concentration 10 uM, cell line HepG2-A16-CD81EGFP", "settings": "human, HepG2-A16-CD81EGFP cells; read-out: INHIBITION", "outline": "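Uninfected HepG2-A16-CD81EGFP cells, 3 × 10^3 per well, 1536-well, plated on prespotted compound at 10 μM final, parasite-free screening media added to match infected plates; puromycin 10 μM positive, DMSO 0.5% negative; run in parallel with 48 h PbLuc assay at 37 °C, 5% CO2; viability by CellTiter-Glo luminescence, normalized to controls.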"}
{"smiles": "CCOC(=O)c1n[nH]cc1CN1CCOC(Cc2ccc(OC)cc2)C1", "note": "(configuration not stated)", "values": [{"measurement": "cytotoxicity at 10 µM", "result": -0.734, "unit": "%"}]}
{"smiles": "CN1CCN(Cc2c[nH]cn2)CC12CCC(=O)N(CC1CC1)CC2", "note": "(configuration not stated)", "values": [{"measurement": "cytotoxicity at 10 µM", "result": 2.98, "unit": "%"}]}
{"smiles": "Cc1ccc(OCc2occc2C(=O)N2CCCCC(N)C2)cc1", "note": "(configuration not stated)", "values": [{"measurement": "cytotoxicity at 10 µM", "result": -8.84, "unit": "%"}]}
{"smiles": "OCCC1CN(c2nc(-c3ccncc3)nc3c2CCNCC3)CCO1", "note": "(configuration not stated)", "values": [{"measurement": "cytotoxicity at 10 µM", "result": 5.05, "unit": "%"}]}
{"smiles": "CN(C)S(=O)(=O)N1CCCC(c2nccn2Cc2cccnc2)C1", "note": "(configuration not stated)", "values": [{"measurement": "cytotoxicity at 10 µM", "result": 4.61, "unit": "%"}]}
{"smiles": "COc1cnc(CN2CCN(CC(C)C)C(=O)C2C)cc1O", "note": "(configuration not stated)", "values": [{"measurement": "cytotoxicity at 10 µM", "result": 3.28, "unit": "%"}]}
{"smiles": "O=C(CCn1cc(Cl)cn1)N1CCN(CCOc2ccccc2)CC1", "values": [{"measurement": "cytotoxicity at 10 µM", "result": 4.92, "unit": "%"}]}
{"smiles": "CCn1c(N)nc2cc(C(=O)NCCCc3ccccn3)cnc21", "values": [{"measurement": "cytotoxicity at 10 µM", "result": -7.38, "unit": "%"}]}
{"smiles": "COc1c(F)cccc1C(=O)NC(C)c1cnn(C)c1", "note": "(configuration not stated)", "values": [{"measurement": "cytotoxicity at 10 µM", "result": 24.5, "unit": "%"}]}
{"smiles": "c1cc(-c2nccn2CCc2nc3c(s2)CCC3)ccn1", "values": [{"measurement": "cytotoxicity at 10 µM", "result": 6.15, "unit": "%"}]}
{"smiles": "CC(C)Oc1ccccc1-c1cc(CN)ccc1F", "values": [{"measurement": "cytotoxicity at 10 µM", "result": -2.69, "unit": "%"}]}
{"smiles": "COc1cccc2c1OCCCN(Cc1c[nH]nc1C(=O)O)C2", "values": [{"measurement": "cytotoxicity at 10 µM", "result": 6.5, "unit": "%"}]}
{"smiles": "CN1CCCC(CCC(=O)N2CCc3onc(C(=O)N(C)C)c3C2)C1", "note": "(configuration not stated)", "values": [{"measurement": "cytotoxicity at 10 µM", "result": -11, "unit": "%"}]}
{"smiles": "CN(CCc1ccccn1)C(=O)c1ccccc1F", "values": [{"measurement": "cytotoxicity at 10 µM", "result": -10.5, "unit": "%"}]}
{"smiles": "CNc1ncc(C(=O)N2CC[C@@](O)(C3CCOCC3)[C@H](C)C2)cn1", "values": [{"measurement": "cytotoxicity at 10 µM", "result": 4.56, "unit": "%"}]}
{"smiles": "CSCc1noc(C2CCC(=O)N(CCCN3CCCC3=O)C2)n1", "note": "(configuration not stated)", "values": [{"measurement": "cytotoxicity at 10 µM", "result": 3.59, "unit": "%"}]}
{"smiles": "Cc1cc(C)n(CC(C)NC(=O)c2cc(CN3CCC(O)CC3)on2)n1", "note": "(configuration not stated)", "values": [{"measurement": "cytotoxicity at 10 µM", "result": 0.873, "unit": "%"}]}
{"smiles": "NC(=O)c1cnc2n1CCN(C(=O)c1ccc(-c3cc[nH]n3)cc1)C2", "values": [{"measurement": "cytotoxicity at 10 µM", "result": -2.79, "unit": "%"}]}
{"smiles": "Cc1cc2[nH]c(CN3CCOC(Cc4ccccc4)C3)cc(=O)n2n1", "note": "(configuration not stated)", "values": [{"measurement": "cytotoxicity at 10 µM", "result": -24.1, "unit": "%"}]}
{"smiles": "Fc1cc(Cl)cnc1N1CCCC(c2nccn2CC2CC2)C1", "note": "(configuration not stated)", "values": [{"measurement": "cytotoxicity at 10 µM", "result": 4.8, "unit": "%"}]}
{"smiles": "O=C1CCc2ccccc2N1CCCn1cnnn1", "values": [{"measurement": "cytotoxicity at 10 µM", "result": 3.92, "unit": "%"}]}
{"smiles": "O=C(CCCc1cn[nH]c1)N1C[C@@H](CN2CCCC2)C[C@H](CO)C1", "values": [{"measurement": "cytotoxicity at 10 µM", "result": -8.96, "unit": "%"}]}
{"smiles": "CC(C)c1nccn1CCCNC(=O)c1ccc(-c2ccncc2)nc1", "values": [{"measurement": "cytotoxicity at 10 µM", "result": -9.77, "unit": "%"}]}
{"smiles": "CN1CCc2nc(N(C)C)nc(N3CCC(O)CC3)c2C1", "values": [{"measurement": "cytotoxicity at 10 µM", "result": -0.879, "unit": "%"}]}
{"smiles": "Cc1nc(O)cc(CNC(=O)CC[C@@H]2CCCN3CCCC[C@H]23)n1", "values": [{"measurement": "cytotoxicity at 10 µM", "result": 1.87, "unit": "%"}]}
{"smiles": "CCN(Cc1noc(CC(C)C)n1)Cc1ccccc1OCC(=O)O", "values": [{"measurement": "cytotoxicity at 10 µM", "result": -49, "unit": "%"}]}
{"smiles": "COc1cccc(F)c1-c1c[nH]c(C)n1", "values": [{"measurement": "cytotoxicity at 10 µM", "result": -0.654, "unit": "%"}]}
{"smiles": "c1cncc(NCCCNC2CCSC2)c1", "note": "(configuration not stated)", "values": [{"measurement": "cytotoxicity at 10 µM", "result": -3.62, "unit": "%"}]}
{"smiles": "CC(C)c1nc(N2CCN3CCCC3C2)c2cnn(C)c2n1", "note": "(configuration not stated)", "values": [{"measurement": "cytotoxicity at 10 µM", "result": -11.9, "unit": "%"}]}
{"smiles": "CCn1ncnc1C1CC(=O)NCc2nc3ccccn3c21", "note": "(configuration not stated)", "values": [{"measurement": "cytotoxicity at 10 µM", "result": -12.2, "unit": "%"}]}
{"smiles": "Cc1ncc(-c2nc3cc(S(=O)(=O)N4CCCC4)ccc3n2C)cn1", "values": [{"measurement": "cytotoxicity at 10 µM", "result": -21, "unit": "%"}]}
{"smiles": "Cc1cnc(N2CCCC3(CCCN(C)C3)C2)nc1", "note": "(configuration not stated)", "values": [{"measurement": "cytotoxicity at 10 µM", "result": -11.8, "unit": "%"}]}
{"smiles": "CC(C)c1noc(CN2CCCN(Cc3cccs3)CC2)n1", "values": [{"measurement": "cytotoxicity at 10 µM", "result": -6.86, "unit": "%"}]}
{"smiles": "NC(=O)C1CCN(C(=O)c2cccn2Cc2cccs2)C1", "note": "(configuration not stated)", "values": [{"measurement": "cytotoxicity at 10 µM", "result": -8.5, "unit": "%"}]}
{"smiles": "CCC(CC)C(=O)NS(=O)(=O)c1ccc(C#N)cc1C(F)(F)F", "values": [{"measurement": "cytotoxicity at 10 µM", "result": -15.9, "unit": "%"}]}
{"smiles": "COc1ccc(F)cc1C(C)NC(=O)NCCCn1cncn1", "note": "(configuration not stated)", "values": [{"measurement": "cytotoxicity at 10 µM", "result": -17.8, "unit": "%"}]}
{"smiles": "Cc1ccc(NC2CCN(C(=O)c3cccc4cccnc34)CC2)nn1", "values": [{"measurement": "cytotoxicity at 10 µM", "result": -8.31, "unit": "%"}]}
{"smiles": "O=C(COc1ccc(C(F)(F)F)cc1)N1CCOCC1c1ncon1", "note": "(configuration not stated)", "values": [{"measurement": "cytotoxicity at 10 µM", "result": -12.5, "unit": "%"}]}
{"smiles": "OCCN1CCN(CC(O)c2ccc(OC(F)(F)F)cc2)CC1", "note": "(configuration not stated)", "values": [{"measurement": "cytotoxicity at 10 µM", "result": -20.8, "unit": "%"}]}
{"smiles": "Cc1ccccc1CCC(=O)N1CCCC(c2cc(C(N)=O)[nH]n2)C1", "note": "(configuration not stated)", "values": [{"measurement": "cytotoxicity at 10 µM", "result": -11.3, "unit": "%"}]}
{"smiles": "Cc1nc(C2CCCN(C(=O)c3ccoc3)C2)no1", "note": "(configuration not stated)", "values": [{"measurement": "cytotoxicity at 10 µM", "result": -13.1, "unit": "%"}]}
{"smiles": "CC(=O)Nc1nc(CN2CCOC(Cn3cncn3)C2)cs1", "note": "(configuration not stated)", "values": [{"measurement": "cytotoxicity at 10 µM", "result": -27.5, "unit": "%"}]}
{"smiles": "Cc1cccc(C(=O)N2CCC(C(=O)c3cc(F)ccc3F)CC2)n1", "values": [{"measurement": "cytotoxicity at 10 µM", "result": -0.448, "unit": "%"}]}
{"smiles": "O=C(CCc1cccs1)N1CCCC(N2CCNC2=O)C1", "note": "(configuration not stated)", "values": [{"measurement": "cytotoxicity at 10 µM", "result": -6.7, "unit": "%"}]}
{"smiles": "Cc1ncc(C(=O)NC2CCc3nccn3C2)c(C(C)C)n1", "note": "(configuration not stated)", "values": [{"measurement": "cytotoxicity at 10 µM", "result": -2.31, "unit": "%"}]}
{"smiles": "O=C(NCCC(=O)N1CCCc2ccccc21)c1ccc(F)cc1F", "values": [{"measurement": "cytotoxicity at 10 µM", "result": -10.1, "unit": "%"}]}
{"smiles": "Cn1cc(C(=O)N2CCCC(n3cncn3)C2)ccc1=O", "note": "(configuration not stated)", "values": [{"measurement": "cytotoxicity at 10 µM", "result": -5.03, "unit": "%"}]}
{"smiles": "O=C(CCNC(=O)C1CCCC1)NCc1ccccc1Cn1cncn1", "values": [{"measurement": "cytotoxicity at 10 µM", "result": -5.63, "unit": "%"}]}
{"smiles": "CCNc1cc2c(nn1)CCN(C(=O)Cc1c(C)noc1C)C2", "values": [{"measurement": "cytotoxicity at 10 µM", "result": -8.89, "unit": "%"}]}
{"smiles": "CC(C)C(C(=O)N1CCCN(Cc2nccn2C)CC1)N1CCCC1", "note": "(configuration not stated)", "values": [{"measurement": "cytotoxicity at 10 µM", "result": -13, "unit": "%"}]}
{"smiles": "c1csc(-c2nc(CN3CCn4c(nnc4C4CC4)C3)co2)c1", "values": [{"measurement": "cytotoxicity at 10 µM", "result": 7.17, "unit": "%"}]}
{"smiles": "Cc1ccc(NC2CCN(C(=O)c3cc(C(N)=O)cs3)CC2)nn1", "values": [{"measurement": "cytotoxicity at 10 µM", "result": 2.94, "unit": "%"}]}
{"smiles": "COc1c(C2CCCN2C(=O)c2ccc3cc[nH]c3c2)c(C)nn1C", "note": "(configuration not stated)", "values": [{"measurement": "cytotoxicity at 10 µM", "result": -2.74, "unit": "%"}]}
{"smiles": "O=C(CO[C@@H]1CC[C@H]2[C@H]1OCCN2CC1CCOCC1)N1CCCC1", "values": [{"measurement": "cytotoxicity at 10 µM", "result": -11.6, "unit": "%"}]}
{"smiles": "Cc1ccc(CN2CCC3(CC2)COCCN3S(C)(=O)=O)o1", "values": [{"measurement": "cytotoxicity at 10 µM", "result": 8.86, "unit": "%"}]}
{"smiles": "O=c1c2c[nH]c(N3CCC(O)CC3)nc-2cn1Cc1cccc(F)c1", "values": [{"measurement": "cytotoxicity at 10 µM", "result": 20.6, "unit": "%"}]}
{"smiles": "O=c1[nH][nH]c2cn(-c3ccc(Cl)cc3)c(=O)n12", "values": [{"measurement": "cytotoxicity at 10 µM", "result": 6.45, "unit": "%"}]}
